Data set [1] is described as follows: Metabolic stability in human liver. The data set is classed as ADME, tissue-based. The gist of the method:
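In vitro incubation with human liver homogenate; metabolic stability expressed as half-life (t1/2, min).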

Data set [2] addresses T1, Neuronal acetylcholine receptor; alpha4/beta2 (Rattus norvegicus, UniProt P09483+P12390). In words: (§1) Displacement of [3H]cytisine from alpha-4-beta-2 nAChR in rat brain membrane. In kind it is cell membranes. The gist of the method: (§2)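 Competition binding against [3H]cytisine on rat brain membranes at a contract lab, following a published nicotinic binding protocol. Affinity reported as Ki.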
On the technique in general: In a radioligand displacement assay an active substance lowers the binding of a labelled ligand.

The target of data set [3] is T2, Neuronal acetylcholine receptor; alpha4/beta2 (Rattus norvegicus) (UniProt P09483+P12390). Described as §1. The data set is classed as cell membranes. A digest of the protocol: as §2
Data set [4] deals with T1, Neuronal acetylcholine receptor; alpha4/beta2. As to the kind of experiment: Displacement of [3H]L-nicotine from alpha-4-beta-2 nAChR in rat cerebral cortex. The data set is classed as tissue-based.
Data set [5] deals with T2, Neuronal acetylcholine receptor; alpha4/beta2 (Rattus norvegicus). As to the kind of experiment: Agonist activity at alpha4beta2 nAChR in rat striatal membranes assessed as effect on [3H]dopamine release. The data set is classed as functional. To be noted: Striatum, Slice, in the assay text read “striatal slices” for “striatal membranes”. A digest of the protocol: (§3)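 Rat striatal slices were used for [3H]dopamine release. Test compound was added with the K+ pulse for 5 min, at 10 nM (t = 50 min) and 1 µM (t = 90 min). […] In parallel runs, mecamylamine (0.1 µM) or DHβE (1 µM) sensitivity was read as percent inhibition of evoked release.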

For data set [6] the target is unchanged. In words: Agonist activity at alpha-4-beta-2 nAChR in rat striatal membranes assessed as effect on [3H]dopamine release relative to nicotine. In kind it is functional. The note with it: Striatum, Slice, in the assay text read “striatal slices” for “striatal membranes”. A digest of the protocol: as §3
A short description of data set [7]: Ratio of drug level in brain to plasma in po dosed rat. In kind it is ADME, organism-based. A digest of the protocol: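 Rat iv/po pharmacokinetic study. Drug levels were measured in brain (ng/g) and plasma (ng/ml) after oral administration, and the brain-plasma ratio was derived from them.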
The nature of data set [8]: Drug level in po dosed rat plasma. Also noted: route oral. In kind it is ADME, organism-based. A digest of the protocol:
(§4)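 Rats dosed orally; drug concentrations at Cmax measured in brain tissue (ng/g) and in plasma (ng/ml).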

A short description of data set [9]: Oral bioavailability in rat. To be noted: in vivo. The data set is classed as ADME, organism-based. The gist of the method:
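Rat pharmacokinetic study with both intravenous and oral dosing; oral bioavailability (%) derived by comparing the two routes.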

Data set [10] concerns the target T2, Neuronal acetylcholine receptor; alpha4/beta2 (Rattus norvegicus). In words: Antagonist activity at alpha-4-beta-2 nAChR in rat striatal slices assessed as blockade of nicotine-induced [3H]dopamine release at 10 uM. The note with it: Striatum, Slice. Also noted: scale not given: the % may be the effect or the level left.
A short description of data set [11]: Drug level in po dosed rat brain. In kind it is ADME, organism-based. Also noted: route oral. A digest of the protocol: as §4

Calls of active or inactive are those of the source. The rule behind the calls is not given here.

T1 sequence (P09483 whole entry): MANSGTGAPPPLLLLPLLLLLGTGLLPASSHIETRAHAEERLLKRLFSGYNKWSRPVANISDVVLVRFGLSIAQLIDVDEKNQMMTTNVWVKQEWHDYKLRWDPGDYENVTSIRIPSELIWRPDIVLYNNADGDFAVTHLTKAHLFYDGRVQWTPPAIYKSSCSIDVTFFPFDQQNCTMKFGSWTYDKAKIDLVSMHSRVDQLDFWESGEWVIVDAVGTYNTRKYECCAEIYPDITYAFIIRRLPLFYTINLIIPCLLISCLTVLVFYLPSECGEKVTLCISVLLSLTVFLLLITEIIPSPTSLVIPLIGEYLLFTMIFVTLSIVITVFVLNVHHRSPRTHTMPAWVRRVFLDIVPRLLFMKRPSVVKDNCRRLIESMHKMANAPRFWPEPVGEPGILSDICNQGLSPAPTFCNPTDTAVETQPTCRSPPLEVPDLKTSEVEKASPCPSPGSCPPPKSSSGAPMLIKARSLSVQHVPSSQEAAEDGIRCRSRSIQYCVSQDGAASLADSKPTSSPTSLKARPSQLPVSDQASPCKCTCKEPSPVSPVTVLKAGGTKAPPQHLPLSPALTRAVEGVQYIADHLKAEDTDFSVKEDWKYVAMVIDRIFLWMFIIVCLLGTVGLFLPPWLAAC
T1 sequence (P12390 whole entry): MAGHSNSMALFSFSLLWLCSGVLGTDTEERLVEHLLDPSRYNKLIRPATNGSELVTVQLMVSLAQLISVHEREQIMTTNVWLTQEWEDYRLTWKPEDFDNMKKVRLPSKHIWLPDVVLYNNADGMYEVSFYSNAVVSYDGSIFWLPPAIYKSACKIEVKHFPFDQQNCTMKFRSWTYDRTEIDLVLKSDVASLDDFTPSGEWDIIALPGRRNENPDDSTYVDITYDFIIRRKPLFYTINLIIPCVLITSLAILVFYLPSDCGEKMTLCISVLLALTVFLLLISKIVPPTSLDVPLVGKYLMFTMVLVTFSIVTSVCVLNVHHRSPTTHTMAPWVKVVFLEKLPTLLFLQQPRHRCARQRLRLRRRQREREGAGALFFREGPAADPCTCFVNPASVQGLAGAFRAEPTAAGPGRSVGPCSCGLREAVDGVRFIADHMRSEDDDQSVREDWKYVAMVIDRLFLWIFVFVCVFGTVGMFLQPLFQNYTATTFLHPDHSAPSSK

By half-life is commonly meant the time in which the quantity being followed falls by half. One may read the Ki as the equilibrium dissociation constant of an inhibitor or competing ligand from its target. In turn, `Br.c1cnc2[nH]c(C3CCNC3)cc2c1` (configuration not stated) showed a half-life in [1] of 2.23 h. In data set [2], this compound displayed a Ki of 10 nM.

With `Brc1ccc2cc(C[C@@H]3CCCN3)[nH]c2n1`, the outcome in [3] was inactive.

`Clc1ccnc2[nH]c(C3CCCNC3)cc12` (configuration not stated): the result in data set [3] was inactive.

The compound `CN[C@@H](C)C/C=C/c1cncc(OC)c1` came in with a Ki in data set [4] of 11 nM.

For `c1cnc2[nH]c(C[C@@H]3CCCN3)cc2c1`, the Ki in data set [2] turned out to be 2750 nM.

Consider `c1cnc2[nH]c(C3CCCNC3)cc2c1` (single isomer, unassigned; (+)), for which, in [3], the result was inactive.

In the case of `Clc1ccc2c(C3CCCNC3)c[nH]c2n1` (configuration not stated), the Ki in [2] was found to be 2950 nM.

In [2], `CN1CCC[C@H]1Cc1cc2cccnc2[nH]1` registered a Ki of 691 nM.

For `Clc1ccc2cc(C3CCCNC3)[nH]c2n1` (racemic), in data set [3], the outcome was inactive.

In general, Kp refers to the ratio of the level in a tissue or fluid to that in plasma or blood. Usually Cmax stands for the peak of the concentration-time curve. The bioavailability is the share of a dose that reaches the circulation, judged against a reference dose that is usually intravenous. For `c1cnc2[nH]c(C[C@H]3CCCN3)cc2c1`, in data set [5], the result was Active. Besides, the values for the Activity in [6] and in data set [10] were 62% and 70%, respectively. For the same compound, in data set [7], the Kp stood at 3.7. The Cmax was 120 ng/mL in [8] and 280 ng/g in data set [11]. In [9], the bioavailability came to 11.3%. The half-life in [1] was 4.43 h.

Compound `c1cnc2[nH]c(C3CCCNC3)cc2c1` (single isomer, unassigned; (-)) returned an inhibition constant (Ki) in data set [2] of 2000 nM.

In [2], `Fc1ccc2cc(C[C@H]3CCCN3)[nH]c2n1` returned a Ki of 316 nM.

Consider `Fc1ccc2cc(C[C@@H]3CCCN3)[nH]c2n1`, for which affinity in data set [2] was put at a Ki of 2000 nM.

In turn, `Clc1ccc2cc(C[C@@H]3CCCN3)[nH]c2n1` came in with a Ki in data set [2] of 3720 nM.

`Clc1ccc2cc(C[C@H]3CCCN3)[nH]c2n1` had a Ki in data set [2] of 147 nM.

As for `c1cnc2[nH]c(C3CCNC3)cc2c1` (configuration not stated), the outcome in data set [5] was Active.

Consider `c1cnc2[nH]c(C3CCNC3)cc2c1` (single isomer, unassigned; (-)), for which the Ki in data set [2] was found to be 251 nM.

`Brc1ccc2cc(C[C@H]3CCCN3)[nH]c2n1` showed a Ki in [2] of 691 nM.

In the case of `COc1ccc2cc(C[C@H]3CCCN3)[nH]c2n1`, the result in [3] was inactive.

`c1cnc2[nH]cc(C3CCCNC3)c2c1` (configuration not stated) displayed a Ki in data set [2] of 2950 nM.

On to `CN1CCC[C@@H]1Cc1cc2cccnc2[nH]1`, for which the Ki in data set [2] turned out to be 2510 nM.

In data set [2], `Clc1ccc2cc(C3CCCNC3)[nH]c2n1` (single isomer, unassigned; (+)) displayed a Ki of 3460 nM.

`c1cnc2[nH]c(C3CCNC3)cc2c1` (racemic) returned a Ki in [2] of 16 nM.

For `Clc1ccc2cc(C3CCCNC3)[nH]c2n1` (single isomer, unassigned; (-)), the outcome in [3] was inactive.

The record behind these values is ChEMBL document CHEMBL1141606, “7-Azaindole derivatives as potential partial nicotinic agonists” (Bioorg Med Chem Lett, 2008).
